Test results as given in PubChem BioAssay.
Calls of active or inactive are those of the source. Rule as the data show it, unless noted: active = inhibition above about 31%; inactive = the rest.

How the values were obtained:
[1] = HUVEC growth inhibition – cell-based, human, primary screen (AID 575;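 active = viability at or below 30% in both replicate assays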;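 also: 100% = median of untreated cell wells with 0.1% DMSO on each plate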); conditions: HUVEC proliferation, CellTiter-Glo luminescence, 72 h; at 10 µM; stronger effect = lower value
Method in brief: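 Assay system: Primary human umbilical vein endothelial cells | Quantity: 1250 cells per well | Medium: Supplemented EBM, 2% fetal bovine serum | Detection: CellTiter-Glo luminescence measuring cellular ATP | Read-out: % viability vs DMSO wells | Plate: Collagen-coated 384-well format | Times: 72 h exposure, 37 °C, 5% CO2, 30 min RT equilibration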

[2] = H69AR cell proliferation blockers – human, duplicate replicates, primary screen (AID 580;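 active = viability at or under a set limit in both replicates, limit being median viability minus 3 SD, cut at about 48% in these data, passing the limit was not always enough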;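 also: 100% = mean luminescence of untreated wells and 0% = no signal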); conditions: H69AR lung tumor cells viability, ATP luminescence, 72 h; at 10 µM; stronger effect = lower value
[3] = MRP1 drug-resistance reversers in H69AR cells – cell-based, doxorubicin co-treatment, pilot screen (AID 601;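 active = viability loss from added drug above about 55%, and viability with drug at most 40%, in both replicates, limit read from the data, passing the limit was not always enough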); conditions: CellTiter-Glo, 72 h, at 10 µM; for differential viability (reversal): stronger effect = higher value
[4] = yeast transport mutant growth inhibition pilot in 384-well plates, post-Golgi transport modulator project (AID 636); conditions: absorbance 615 nm, about 18 h, stronger effect = higher value
[5] = growth suppression of yeast trafficking mutant, preliminary HTS, modulators of trafficking downstream of Golgi apparatus project, 1536-format plate, OD 615 nm (AID 637; in the data active = inhibition above about 30%); conditions: yeast transport mutant growth, absorbance 615 nm, 18 h; stronger effect = higher value
[6] = H69AR cells + 2 uM doxorubicin, measured here: viability with 2 uM doxorubicin, stronger effect = lower value
[7] = H69AR cells, compound alone cytotoxicity

SMILES | viability [1] | viability [2] | differential viability (reversal) ([3]; H69AR cells + 2 uM doxorubicin) | viability [3, 6] | viability [3, 7] | inhibition [4] | inhibition [5]
CC(C)c1nnc(NC(=O)CCC(=O)NCc2ccc3c(c2)OCO3)s1 | 103% (inactive) | 97.7% (inactive) | -1.39% (inactive) | 99.1% | 97.7% | -5.2% (inactive) | 2.86% (inactive)
CCn1nnc(NC(=O)c2ccccc2Br)n1 | 103% (inactive) | 99.9% (inactive) | 10.5% (inactive) | 89.4% | 99.9% | -8.93% (inactive) | 2.86% (inactive)
CCOc1ccccc1NC(=O)CCSc1nc2n[nH]c(C)c2c(=N)n1-c1ccccc1Cl | 39.2% (inactive) | 16.9% (active) | 0.49% (inactive) | 16.4% | 16.9% | -3.03% (inactive) | -3.5% (inactive)
Cc1ccc(NC(=O)CSc2nnc(-c3ccccn3)n2C)cc1 | 115% (inactive) | 91.5% (inactive) | -0.845% (inactive) | 92.3% | 91.5% | -7.73% (inactive) | -8.89% (inactive)
Cn1c(=O)c2c(nc(SCC(=O)NCc3ccc4c(c3)OCO4)n2Cc2ccccc2)n(C)c1=O | 93.4% (inactive) | 92.6% (inactive) | -7.06% (inactive) | 99.7% | 92.6% | 0.26% (inactive) | -4.13% (inactive)
CN(c1ccccc1C(=O)N1CCN(c2cccc(Cl)c2)CC1)S(C)(=O)=O | 108% (inactive) | 93.8% (inactive) | -0.775% (inactive) | 94.5% | 93.8% | -6.53% (inactive) | 1.43% (inactive)
CCOC(=O)c1ccc(NS(=O)(=O)c2ccc(SC)cc2)cc1 | 99% (inactive) | 108% (inactive) | 10.8% (inactive) | 97.4% | 108% | -7.11% (inactive) | -3.81% (inactive)
O=C1c2cccnc2C(=O)N1c1cccc(-c2nc3ccccc3o2)c1 | 111% (inactive) | 92.9% (inactive) | 6.53% (inactive) | 86.4% | 92.9% | -6.27% (inactive) | 3.65% (inactive)
CCOC(=O)C1CCN(C(=O)c2c(-c3c(Cl)cccc3Cl)noc2C)CC1 | 95.8% (inactive) | 84.8% (inactive) | -6.21% (inactive) | 91.1% | 84.8% | -2.73% (inactive) | -9.68% (inactive)
O=C(CCNC(=O)c1ccc(Br)o1)NC1CCCC1 | 87% (inactive) | 95.1% (inactive) | 16.9% (inactive) | 78.2% | 95.1% | -4.4% (inactive) | 4.29% (inactive)
O=c1oc(-c2ccco2)nc2ccccc12 | 92.6% (inactive) | 91% (inactive) | 4.72% (inactive) | 86.2% | 91% | -0.78% (inactive) | -2.22% (inactive)
O=C(NC1CC2CCC1C2)C1COc2ccccc2O1 (stereo unspecified) | 100% (inactive) | 87.9% (inactive) | 4.5% (inactive) | 83.4% | 87.9% | -3.55% (inactive) | -2.38% (inactive)
CCN1CCN(C(=O)c2cn(CCOC)c(=O)c3c2c2ccccc2n3C)CC1 | 106% (inactive) | 90.6% (inactive) | -2.77% (inactive) | 93.4% | 90.6% | -2.86% (inactive) | -5.4% (inactive)
O=C(NC1(C(F)(F)F)NC(=O)N(Cc2ccco2)C1=O)c1cccnc1 (stereo unspecified) | 109% (inactive) | 97.2% (inactive) | 2.34% (inactive) | 94.8% | 97.2% | -7.89% (inactive) | 1.11% (inactive)
N#Cc1c(-c2ccccc2)nc(N2CCCCCC2)[nH]c1=O | 91.5% (inactive) | 88.2% (inactive) | -3.53% (inactive) | 91.7% | 88.2% | -4.8% (inactive) | -3.02% (inactive)
Cc1nnc(SCC(=O)Nc2nccs2)s1 | 95.7% (inactive) | 93% (inactive) | 1.75% (inactive) | 91.3% | 93% | -6.67% (inactive) | -2.22% (inactive)
CC(C(N)=O)N1C(=O)C2C3C=CC(C3)C2C1=O (stereo unspecified) | 85.1% (inactive) | 106% (inactive) | 10.4% (inactive) | 95.2% | 106% | -1.6% (inactive) | -2.22% (inactive)
CC1CCN(C(=O)c2ccc(C(=O)N3CCC(C)CC3)cc2)CC1 | 87.3% (inactive) | 101% (inactive) | 5.22% (inactive) | 95.4% | 101% | -0.66% (inactive) | 0.48% (inactive)
COc1ccccc1NC(=O)N1c2ccc(F)cc2CCC1C (stereo unspecified) | 83.3% (inactive) | 99% (inactive) | 15% (inactive) | 84% | 99% | -2.47% (inactive) | 3.02% (inactive)

SMILES | viability [1] | viability [2] | differential viability (reversal) ([3]; H69AR cells + 2 uM doxorubicin) | viability [3, 6] | viability [3, 7] | inhibition [4] | inhibition [5]
Oc1cccc2ccc(Nc3ccccn3)nc12 | 2.4% (active) | 1.99% (active) | 0.495% (inactive) | 1.5% | 1.99% | -4.16% (inactive) | 2.22% (inactive)
c1ccc(CNC2=NCCC2)nc1 | 102% (inactive) | 101% (inactive) | 3.93% (inactive) | 96.8% | 101% | -0.91% (inactive) | -7.46% (inactive)
O=C(NCc1n[nH]c(=S)n1-c1ccc(F)cc1)c1ccco1 | 102% (inactive) | 96.2% (inactive) | 6.98% (inactive) | 89.2% | 96.2% | -0.53% (inactive) | -1.11% (inactive)
CCOC(=O)c1ccc(NC(=O)Nc2ccn(C)n2)cc1 | 101% (inactive) | 91.2% (inactive) | 4.49% (inactive) | 86.7% | 91.2% | -6.27% (inactive) | 1.75% (inactive)
COc1ccc(N2CCN(C(=O)CSc3ncnc4c3cnn4-c3ccccc3C)CC2)cc1 | 55.5% (inactive) | 68.6% (inactive) | -7.28% (inactive) | 75.8% | 68.6% | 0.53% (inactive) | 16% (inactive)
CCCCCC1NC(=O)NC1CCCCCC(=O)O (stereo unspecified) | 98.5% (inactive) | 104% (inactive) | 14.3% (inactive) | 89.2% | 104% | -0.91% (inactive) | -2.22% (inactive)
COc1ccccc1-c1c(C)nn2c(C)c(C(C)=O)cnc12 | 111% (inactive) | 94.3% (inactive) | 10.3% (inactive) | 84% | 94.3% | -6.1% (inactive) | 1.27% (inactive)
O=C1CNCc2[nH]c3ccccc3c2N1c1ccccc1 | 94.2% (inactive) | 94.8% (inactive) | -1.22% (inactive) | 96% | 94.8% | -3.95% (inactive) | 1.27% (inactive)
COc1ccc2c(c1)CCc1c(C(=O)N3CC4(C)CC3CC(C)(C)C4)noc1-2 (stereo unspecified) | 52.3% (inactive) | 75.1% (inactive) | 0.855% (inactive) | 74.3% | 75.1% | -2.34% (inactive) | -3.02% (inactive)
Cc1nc(-c2ccc(NC(=O)c3cccs3)cc2)cs1 | 58.8% (inactive) | 62.3% (inactive) | 9.12% (inactive) | 53.2% | 62.3% | 0.13% (inactive) | 1.9% (inactive)
Cc1cc(NC(=O)C2CCCC2)nc2c1c(=O)oc1ccccc12 | 60.3% (inactive) | 62.8% (inactive) | -24.9% (inactive) | 87.8% | 62.8% | -5.45% (inactive) | 3.49% (inactive)
Brc1ccc(-c2nnc3sc(CN4CCC5(CC4)OCCO5)cn23)cc1 | 113% (inactive) | 95.9% (inactive) | 7.72% (inactive) | 88.1% | 95.9% | -2.08% (inactive) | -2.22% (inactive)
CSc1ccccc1NS(=O)(=O)c1ccccc1 | 101% (inactive) | 102% (inactive) | 10.8% (inactive) | 90.8% | 102% | -4.61% (inactive) | 0% (inactive)
COCCn1cc(C(=O)NCCCN2CCC(C)CC2)c2c3ccccc3n(C)c2c1=O | 90.7% (inactive) | 88.8% (inactive) | 2.62% (inactive) | 86.2% | 88.8% | -5.97% (inactive) | 1.11% (inactive)
CCOc1ccc(OCC)c(NC(=O)C2CCN(c3ncccn3)CC2)c1 | 105% (inactive) | 86.1% (inactive) | -12.5% (inactive) | 98.5% | 86.1% | -3.47% (inactive) | -2.06% (inactive)
CCOC(=O)C1CCCN(S(=O)(=O)c2cccs2)C1 (stereo unspecified) | 110% (inactive) | 109% (inactive) | 12.7% (inactive) | 96.7% | 109% | 0.66% (inactive) | -6.03% (inactive)
COC(=O)Cn1cc(C(=O)c2cccs2)c2ccccc21 | 103% (inactive) | 96.4% (inactive) | 9.54% (inactive) | 86.9% | 96.4% | -2.34% (inactive) | 1.43% (inactive)
COc1cccc(C(=O)Nc2cnc(NC(=O)c3ccco3)cc2C)c1 | 103% (inactive) | 86.6% (inactive) | 8.55% (inactive) | 78.1% | 86.6% | -2.21% (inactive) | -4.44% (inactive)
CC(CN1CCCCC1)OC(=O)c1ccc(Cl)cc1Cl (stereo unspecified) | 96.7% (inactive) | 92.9% (inactive) | 7.05% (inactive) | 85.9% | 92.9% | 0.53% (inactive) | -3.65% (inactive)
